Measurements: ChEMBL document CHEMBL2157924, “Cyclobutane derivatives as novel nonpeptidic small molecule agonists of glucagon-like peptide-1 receptor” (J Med Chem, 2012)
The source made the active and inactive calls. The calls are words filed in the database; no cut-off is given here.

Tests used:
[1] = target: T1, Glucagon-like peptide 2 receptor (Homo sapiens) (UniProt O95838); test: Agonist activity at human GLP2R expressed in HEK293 cells assessed as stimulation of cAMP levels incubated for 6 hrs by multiple response element/cAMP response element (MRE/CRE)-driven reporter gene assay; assay type: functional, cell-based
T1 sequence (whole entry): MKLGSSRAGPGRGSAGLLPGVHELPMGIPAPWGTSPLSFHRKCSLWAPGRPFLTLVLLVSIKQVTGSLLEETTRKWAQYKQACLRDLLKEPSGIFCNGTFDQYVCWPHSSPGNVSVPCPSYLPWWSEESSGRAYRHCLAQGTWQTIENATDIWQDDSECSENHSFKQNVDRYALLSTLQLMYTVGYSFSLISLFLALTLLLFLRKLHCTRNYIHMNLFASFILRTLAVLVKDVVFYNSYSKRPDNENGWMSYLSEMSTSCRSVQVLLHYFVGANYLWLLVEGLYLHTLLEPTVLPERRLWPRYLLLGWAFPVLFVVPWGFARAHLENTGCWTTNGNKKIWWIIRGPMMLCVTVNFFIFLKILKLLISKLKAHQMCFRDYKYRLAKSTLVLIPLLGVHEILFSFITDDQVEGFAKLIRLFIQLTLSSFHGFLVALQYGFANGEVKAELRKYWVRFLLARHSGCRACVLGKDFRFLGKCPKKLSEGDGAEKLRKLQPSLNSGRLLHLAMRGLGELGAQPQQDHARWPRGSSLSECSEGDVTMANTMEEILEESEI
Summary of the method: (§1)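 HEK293 cells transiently cotransfected with human GLP-2 receptor or glucagon receptor expression vector plus a luciferase reporter carrying three copies of multiple response element and one cAMP response element. Luciferase activity at different compound concentrations was expressed relative to the respective native peptide (GLP-2 or glucagon, 100%). Mean ± SEM of triplicate experiments.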

[2] = target: T2, Glucagon-like peptide 1 receptor (Rattus norvegicus, UniProt P32301); test: Inhibition of [125I]GLP1 (7-36) amide binding to rat GLP1R expressed in HEK293 cells; assay type: cell-based
T2 sequence (P32301 whole entry): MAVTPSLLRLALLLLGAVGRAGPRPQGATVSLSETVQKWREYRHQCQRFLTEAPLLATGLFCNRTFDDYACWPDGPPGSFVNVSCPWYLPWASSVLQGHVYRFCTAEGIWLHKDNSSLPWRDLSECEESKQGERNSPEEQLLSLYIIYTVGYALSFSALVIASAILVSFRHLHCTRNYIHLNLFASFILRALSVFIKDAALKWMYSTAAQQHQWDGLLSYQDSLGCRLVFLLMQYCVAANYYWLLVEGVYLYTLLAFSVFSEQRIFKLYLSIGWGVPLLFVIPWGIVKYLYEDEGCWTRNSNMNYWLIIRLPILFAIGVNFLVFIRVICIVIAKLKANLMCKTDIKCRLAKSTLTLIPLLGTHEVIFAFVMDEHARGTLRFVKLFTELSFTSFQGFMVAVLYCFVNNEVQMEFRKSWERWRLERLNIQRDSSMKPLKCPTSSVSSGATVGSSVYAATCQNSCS
Summary of the method: (§2)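 Membranes (17 μg protein) from HEK293 cells stably expressing rat GLP-1R were preincubated 5 h at 4 °C with FlashBlue beads (150 μg). Then 40 pM [125I]GLP-1(7−36) amide or [125I]Exendin(9−39) was added with aprotinin 2 μg/mL, leupeptin 100 μM and test compound at varied concentrations. Incubated overnight at 4 °C, then bound radioactivity counted. Mean ± SEM of two independent experiments.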

[3] = target: T3, Glucagon-like peptide 1 receptor (Rattus norvegicus) (UniProt P32301); test: Agonist activity at rat GLP1R expressed in HEK293 cells assessed as stimulation of cAMP levels incubated for 6 hrs by multiple response element/cAMP response element (MRE/CRE)-driven reporter gene assay relative to 10 nM GLP1; assay type: functional, cell-based
T3 sequence (whole entry): T2 sequence (P32301 whole entry)
Summary of the method: (§3)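 Stable HEK293 line co-expressing rat GLP-1R (pCMV-Tag2B) and a luciferase reporter with 3× MRE plus 1× CRE, seeded at 40000 cells/well and cultured overnight. Compounds in DMSO or GLP-1(7−37) were added for 6 h, then cells were lysed and luciferase read (Steady-Glo). The 10 nM GLP-1 maximum was taken as 100%. Mean ± SEM of two independent experiments; some values come from a single run.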

[4] = target: T2, Glucagon-like peptide 1 receptor; test: Agonist activity at rat GLP1R expressed in HEK293 cells assessed as stimulation of cAMP levels incubated for 6 hrs by multiple response element/cAMP response element (MRE/CRE)-driven reporter gene assay; assay type: functional, cell-based; summary of the method: as §3
[5] = target: T3, Glucagon-like peptide 1 receptor (Rattus norvegicus); test: Inhibition of [125I]GLP1 (7-36) amide binding to rat GLP1R expressed in HEK293 cells relative to untreated control; assay type: cell-based; parameters: concentration or dose not given beside the values; conditions: concentration not given here; summary of the method: as §2
[6] = target: T3, Glucagon-like peptide 1 receptor (Rattus norvegicus); test: Inhibition of [125I]Exendin (9-39) binding to rat GLP1R expressed in HEK293 cells; assay type: cell-based; parameters: concentration or dose not given beside the values; conditions: concentration not given here; summary of the method: as §2
Mus musculus [7] = test: Reduction of body weight in C57BL/6J mouse diet-induced obesity model dosed intraperitoneally 3 times per week for 28 days by chronic weight loss study; assay type: functional, organism-based
Summary of the method: (§4)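 Male C57BL/6J mice (8 weeks at start, 18−20 g) kept on high-fat diet (60% fat) for 12 weeks, then randomised by body weight to groups of n = 8−9. Dosed ip Monday/Wednesday/Friday for 28 days with 0, 0.3, 1 or 3 mg in 1% DMSO/20% PEG400/saline, pH 7.4. Body weight recorded daily; a standard-chow group (n = 8) served as reference.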

Mus musculus [8] = test: Inhibition of acute food intake in intraperitoneally dosed C57BL/6J mouse measured 6 hrs post dose; assay type: functional, organism-based
Summary of the method: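 Male C57BL/6J mice (6 weeks, 18−20 g) fasted overnight and given a single ip dose of 0.1, 0.3, 1 or 3 mg or vehicle (1% DMSO, 20% PEG400 in saline). Mice housed singly with a preweighed food pellet, reweighed every 15 or 30 min for 6 h to give cumulative intake. n ≥ 6 per group; mean ± SEM.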

Mus musculus [9] = test: Reduction of body weight in C57BL/6J mouse diet-induced obesity model at 3 mg, ip dosed 3 times per week for 28 days by chronic weight loss study; assay type: functional, organism-based; summary of the method: as §4
[10] = target: Glucagon receptor (Homo sapiens) (UniProt P47871); test: Agonist activity at human glucagon receptor expressed in HEK293 cells assessed as stimulation of cAMP levels incubated for 6 hrs by multiple response element/cAMP response element (MRE/CRE)-driven reporter gene assay; assay type: functional, cell-based; summary of the method: as §1
Sequence of Glucagon receptor (Homo sapiens) (P47871 whole entry): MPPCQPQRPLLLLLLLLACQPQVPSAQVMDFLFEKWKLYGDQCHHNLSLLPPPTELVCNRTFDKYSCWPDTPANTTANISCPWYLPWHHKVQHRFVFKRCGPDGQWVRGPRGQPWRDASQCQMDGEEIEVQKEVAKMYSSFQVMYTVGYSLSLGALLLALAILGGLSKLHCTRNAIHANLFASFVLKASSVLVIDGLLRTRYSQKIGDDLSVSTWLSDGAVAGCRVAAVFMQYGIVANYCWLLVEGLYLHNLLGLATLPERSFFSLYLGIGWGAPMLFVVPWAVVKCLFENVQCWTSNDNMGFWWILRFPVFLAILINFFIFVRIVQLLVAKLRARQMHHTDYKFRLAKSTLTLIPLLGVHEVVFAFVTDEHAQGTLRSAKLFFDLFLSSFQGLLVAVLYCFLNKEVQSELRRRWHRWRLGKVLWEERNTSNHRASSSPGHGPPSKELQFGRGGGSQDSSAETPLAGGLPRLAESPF

Activity [1] | IC50 [2] [nM] | Efficacy [3] [%] | EC50 [4] [nM] | inhibition [5] [%] | inhibition [6] [%] | Compound | Activity (Mus musculus [7]) | inhibition (Mus musculus [8]) | Activity (Mus musculus [9]) | Activity [10]
inactive | 1 | 100 | 0.09 | 100 | 97 | CC[C@H](C)[C@H](NC(=O)[C@H](Cc1ccccc1)NC(=O)[C@H](CCC(=O)O)NC(=O)[C@H](CCCCN)NC(=O)[C@H](C)NC(=O)[C@H](C)NC(=O)[C@H](CCC(N)=O)NC(=O)CNC(=O)[C@H](CCC(=O)O)NC(=O)[C@H](CC(C)C)NC(=O)[C@H](Cc1ccc(O)cc1)NC(=O)[C@H](CO)NC(=O)[C@H](CO)NC(=O)[C@@H](NC(=O)[C@H](CC(=O)O)NC(=O)[C@H](CO)NC(=O)[C@@H](NC(=O)[C@H](Cc1ccccc1)NC(=O)[C@@H](NC(=O)CNC(=O)[C@H](CCC(=O)O)NC(=O)[C@H](C)NC(=O)[C@H](Cc1cnc[nH]1)NC(=O)[C@H](CCCNC(=N)N)NC(=O)[C@H](CCC(=O)O)NC(=O)[C@H](Cc1ccccc1)NC(=O)[C@H](CCC(=O)O)NC(=O)[C@H](CC(=O)O)NC(=O)[C@@H](N)Cc1cnc[nH]1)[C@@H](C)O)[C@@H](C)O)C(C)C)C(=O)N[C@@H](C)C(=O)N[C@@H](Cc1c[nH]c2ccccc12)C(=O)N[C@@H](CC(C)C)C(=O)N[C@H](C(=O)N[C@@H](CCCCN)C(=O)NCC(=O)N[C@@H](CCCNC(=N)N)C(=O)NCC(=O)O)C(C)C | – | – | – | –
– | 300 | 73.6 | 203 | 58.2 | 49.7 | COc1cc([C@H]2[C@](NC(=O)c3ccc(NC(=O)C(C)C)cc3)(C(=O)O)[C@@H](c3ccc(OC(=O)c4cccs4)c(OC)c3)[C@]2(NC(=O)c2ccc(NC(=O)C(C)C)cc2)C(=O)O)ccc1OC(=O)c1cccs1 | Dose-dependent effect | Active | – | –
Active | – | – | – | – | – | CC[C@H](C)[C@H](NC(=O)[C@H](Cc1ccccc1)NC(=O)[C@H](CC(=O)O)NC(=O)[C@H](CCCNC(=N)N)NC(=O)[C@H](C)NC(=O)[C@H](C)NC(=O)[C@H](CC(C)C)NC(=O)[C@H](CC(N)=O)NC(=O)[C@H](CC(=O)O)NC(=O)[C@H](CC(C)C)NC(=O)[C@@H](NC(=O)[C@@H](NC(=O)[C@H](CC(N)=O)NC(=O)[C@H](CCSC)NC(=O)[C@H](CCC(=O)O)NC(=O)[C@H](CC(=O)O)NC(=O)[C@H](CO)NC(=O)[C@H](Cc1ccccc1)NC(=O)[C@H](CO)NC(=O)CNC(=O)[C@H](CC(=O)O)NC(=O)[C@H](C)NC(=O)[C@@H](N)Cc1cnc[nH]1)[C@@H](C)O)[C@@H](C)CC)C(=O)N[C@@H](CC(N)=O)C(=O)N[C@@H](Cc1c[nH]c2ccccc12)C(=O)N[C@@H](CC(C)C)C(=O)N[C@H](C(=O)N[C@@H](CCC(N)=O)C(=O)N[C@H](C(=O)N[C@@H](CCCCN)C(=O)N[C@H](C(=O)N[C@H](C(=O)N[C@@H](CC(=O)O)C(=O)N[C@@H](CCCNC(=N)N)C(=O)O)[C@@H](C)O)[C@@H](C)CC)[C@@H](C)O)[C@@H](C)CC | – | – | – | –
– | > 20000 | < 15 | > 20000 | < 15 | < 15 | CC(C)(C)OC(=O)Nc1ccc(C(=O)N[C@]2(C(=O)O)[C@H](c3cccc(OCc4ccccc4)c3)[C@@](NC(=O)c3ccc(NC(=O)OC(C)(C)C)cc3)(C(=O)O)[C@@H]2c2cccc(OCc3ccccc3)c2)cc1 | – | – | – | –

Continued, compound first:

Compound | Activity [1] | IC50 [2] [nM] | Efficacy [3] [%] | EC50 [4] [nM] | inhibition [5] [%] | inhibition [6] [%] | Activity (Mus musculus [7]) | inhibition (Mus musculus [8]) | Activity (Mus musculus [9]) | Activity [10]
COc1cc([C@H]2[C@](NC(=O)c3ccc(NC(=O)OC(C)(C)C)cc3)(C(=O)O)[C@@H](c3ccc(OC(=O)c4cccs4)c(OC)c3)[C@]2(NC(=O)c2ccc(NC(=O)OC(C)(C)C)cc2)C(=O)O)ccc1OC(=O)c1cccs1 (stereo in doubt; 3) | inactive | – | 96.7 | – | 87.2 | 63.1 | – | – | Active | inactive
GLUCAGON | – | – | – | – | – | – | – | – | – | Active
CCOc1cc([C@H]2[C@](NC(=O)c3ccc(NC(=O)OC(C)(C)C)cc3)(C(=O)O)[C@@H](c3ccc(OC(=O)c4cccs4)c(OCC)c3)[C@]2(NC(=O)c2ccc(NC(=O)OC(C)(C)C)cc2)C(=O)O)ccc1OC(=O)c1cccs1 | – | 3100 | 85.6 | 326 | 50.2 | < 15 | – | – | – | –
CCC(=O)Nc1ccc(C(=O)N[C@]2(C(=O)O)[C@H](c3ccc(OC(=O)c4cccs4)c(OC)c3)[C@@](NC(=O)c3ccc(NC(=O)CC)cc3)(C(=O)O)[C@@H]2c2ccc(OC(=O)c3cccs3)c(OC)c2)cc1 | – | 4900 | 48.4 | 696 | 75.2 | 36.1 | – | – | – | –
